{
  "source": "ChEMBL document CHEMBL1914356",
  "about": "“Maslinic acid derivatives induce significant apoptosis in b16f10 murine melanoma cells” (2011)",
  "note": "Activity calls are given as the source filed them. No cut-off for these calls is given here.",
  "data": [
    {"test_system": "B16-F10", "assay": "Induction of apoptosis in mouse B16F10 cells assessed as necrotic cells at 30 uM after 24 hrs using annexin V-FITC/propidium iodide staining by flow cytometry", "format": "functional", "procedure,_shortened": "(§1)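 B16-F10 cells grown in DMEM with 4 mM L-glutamine, 1 mM pyruvate, 4.5 g/L glucose and 10% FBS. 300,000 cells/well were plated, then treated in DMSO after 24 h. Vehicle and medium-alone controls were included. Cells were detached with EDTA-trypsin, PBS-washed and set at 1 × 10^6 cells/mL in binding buffer. Annexin V-FITC/PI staining ran 15 min at room temperature in the dark, followed by flow cytometry within 1 h.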", "units": {"Activity": "%"}, "values": [
      {"smiles": "C=C1C[C@]2(C)[C@H]3CC=C4[C@@H]5CC(C)(C)CC[C@]5(C(=O)OC)CC[C@@]4(C)[C@]3(C)CC[C@H]2C(C)(C)[C@H]1OC(C)=O", "Activity": "<10"},
      {"smiles": "CC1(C)CC[C@]2(C(=O)OCc3ccccc3)CC[C@]3(C)C(=CC[C@@H]4[C@@]5(C)C=C(O)C(=O)C(C)(C)[C@@H]5CC[C@]43C)[C@@H]2C1", "Activity": "<10"},
      {"smiles": "COC(=O)C12CCC(C)=C(/C=C\\C3=C(C)CC[C@H]4C(C)(C)[C@@H](O)CC[C@]34C)[C@@H]1CC(C)(C)CC2", "note": "(single isomer, unassigned)", "Activity": "<10"},
      {"smiles": "CC1(C)CC[C@]2(C(=O)OCc3ccccc3)CC[C@]3(C)C(=CC[C@@H]4[C@@]5(C)CC(=O)[C@H](O)C(C)(C)[C@@H]5CC[C@]43C)[C@@H]2C1", "Activity": "<10"},
      {"smiles": "CC1(C)CC[C@]2(C(=O)O)CC[C@]3(C)C(=CC[C@@H]4[C@@]5(C)C[C@H](O)[C@H](O)C(C)(C)[C@@H]5CC[C@]43C)[C@@H]2C1", "note": "[AUGUSTIC ACID]", "Activity": "<10"},
      {"smiles": "CC1(C)CC[C@]2(C(=O)O)CC[C@]3(C)C(=CC[C@@H]4[C@@]5(C)CC[C@H](O)C(C)(C)[C@@H]5CC[C@]43C)[C@@H]2C1", "note": "[OLEANOLIC_ACID]", "Activity": "<10"},
      {"smiles": "CC(=O)O[C@H]1CC[C@]2(C)[C@H]3C[C@H](O)[C@]45OC(=O)[C@@]6(CCC(C)(C)C[C@H]64)CC[C@@]5(C)[C@]3(C)CC[C@H]2C1(C)C", "Activity": "<10"},
      {"smiles": "CC1(C)CC[C@]2(CN)CC[C@]3(C)C(=CC[C@@H]4[C@@]5(C)C[C@@H](O)[C@H](O)C(C)(C)[C@@H]5CC[C@]43C)[C@@H]2C1", "Activity": "<10"},
      {"smiles": "COC(=O)[C@]12CCC(C)(C)C[C@H]1C1=CC[C@@H]3[C@@]4(C)C=CC(=O)C(C)(C)[C@@H]4CC[C@@]3(C)[C@]1(C)CC2", "Activity": "<10"},
      {"smiles": "CC(=O)O[C@@H]1C[C@]2(C)[C@H]3CC=C4[C@@H]5CC(C)(C)CC[C@]5(C(N)=O)CC[C@@]4(C)[C@]3(C)CC[C@H]2C(C)(C)[C@H]1OC(C)=O", "Activity": "<10"},
      {"smiles": "CC1(C)CC[C@]2(CO)CC[C@]3(C)[C@](O)([C@H](O)C=C4[C@@]5(C)CC[C@H](O)C(C)(C)[C@@H]5CC[C@]43C)[C@@H]2C1", "Activity": "<10"},
      {"smiles": "CC1(C)CC[C@]2(CO)CC[C@]3(C)C(=CC[C@@H]4[C@@]5(C)C[C@H]6OC(C)(C)O[C@@H]6C(C)(C)[C@@H]5CC[C@]43C)[C@@H]2C1", "Activity": "<10"},
      {"smiles": "CC(=O)O[C@H]1CC[C@]2(C)C3=CC(=O)[C@]45OC(=O)[C@@]6(CCC(C)(C)C[C@H]64)CC[C@@]5(C)[C@]3(C)CC[C@H]2C1(C)C", "Activity": "<10"},
      {"smiles": "CC1(C)CC[C@]2(C(N)=O)CC[C@]3(C)C(=CC[C@@H]4[C@@]5(C)C[C@@H](O)[C@H](O)C(C)(C)[C@@H]5CC[C@]43C)[C@@H]2C1", "Activity": "<10"},
      {"smiles": "COC(=O)[C@]12CCC(C)(C)C[C@H]1C1=CC[C@@H]3[C@@]4(C)C[C@@H](OC(C)=O)C(=O)C(C)(C)[C@@H]4CC[C@@]3(C)[C@]1(C)CC2", "Activity": "<10"},
      {"smiles": "COC(=O)[C@]12CCC(C)(C)C[C@H]1[C@]1(/C=C\\[C@@]34O[C@]3(C)CC[C@H]3C(C)(C)[C@@H](O)CC[C@@]34C)O[C@@]1(C)CC2", "Activity": "<10"},
      {"smiles": "COC(=O)[C@]12CCC(C)(C)C[C@H]1C1=CC[C@@H]3[C@@]4(C)C[C@@H](C=O)C(C)(C)[C@@H]4CC[C@@]3(C)[C@]1(C)CC2", "Activity": "<10"},
      {"smiles": "CC1(C)CC[C@]2(C(=O)[O-])CC[C@]3(C)C(=CC[C@@H]4[C@@]5(C)C[C@@H](O)[C@H](O)C(C)(C)[C@@H]5CC[C@]43C)[C@@H]2C1.[Na+]", "note": "[SODIUM MASLINATE]", "Activity": "<10"},
      {"smiles": "CC(=O)O[C@@H]1C[C@]2(C)[C@H]3CC=C4[C@@H]5CC(C)(C)CC[C@]5(C(=O)O)CC[C@@]4(C)[C@]3(C)CC[C@H]2C(C)(C)[C@H]1OC(C)=O", "Activity": "<10"}
    ]},
    {"test_system": "B16-F10", "assay": "Induction of apoptosis in mouse B16F10 cells assessed as early/late apoptotic cells at 30 uM after 24 hrs using annexin V-FITC/propidium iodide staining by flow cytometry", "format": "functional", "procedure,_shortened": "as §1", "units": {"Activity": "%"}, "values": [
      {"smiles": "CC1(C)CC[C@]2(C(=O)OCc3ccccc3)CC[C@]3(C)C(=CC[C@@H]4[C@@]5(C)C=C(O)C(=O)C(C)(C)[C@@H]5CC[C@]43C)[C@@H]2C1", "Activity": 80},
      {"smiles": "CC1(C)CC[C@]2(C(=O)OCc3ccccc3)CC[C@]3(C)C(=CC[C@@H]4[C@@]5(C)CC(=O)[C@H](O)C(C)(C)[C@@H]5CC[C@]43C)[C@@H]2C1", "Activity": 80},
      {"smiles": "CC1(C)CC[C@]2(C(N)=O)CC[C@]3(C)C(=CC[C@@H]4[C@@]5(C)C[C@@H](O)[C@H](O)C(C)(C)[C@@H]5CC[C@]43C)[C@@H]2C1", "Activity": 80},
      {"smiles": "CC1(C)CC[C@]2(C(=O)[O-])CC[C@]3(C)C(=CC[C@@H]4[C@@]5(C)C[C@@H](O)[C@H](O)C(C)(C)[C@@H]5CC[C@]43C)[C@@H]2C1.[Na+]", "note": "[SODIUM MASLINATE]", "Activity": 80}
    ]},
    {"test_system": "B16-F10", "assay": "Induction of apoptosis in mouse B16F10 cells at 30 uM after 24 hrs using annexin V-FITC/propidium iodide staining by flow cytometry", "format": "functional", "procedure,_shortened": "as §1", "units": {"Activity": "%"}, "values": [
      {"smiles": "COC(=O)[C@]12CCC(C)(C)C[C@H]1[C@]1(/C=C\\[C@@]34O[C@]3(C)CC[C@H]3C(C)(C)[C@@H](O)CC[C@@]34C)O[C@@]1(C)CC2", "Activity": 30}
    ]},
    {"test_system": "B16-F10", "assay": "Induction of apoptosis in mouse B16F10 cells assessed as total apoptosis at 20 uM after 24 hrs using annexin V-FITC/propidium iodide staining by flow cytometry", "format": "functional", "procedure,_shortened": "(§2)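 B16-F10 cells in DMEM/10% FBS were plated at 300,000 cells/well, then treated 24 h later, in duplicate, in DMSO at […] for 24 or 48 h. Vehicle and medium controls were included. Annexin V-FITC/PI staining ran 15 min at room temperature in the dark. Total apoptosis (early + late) was read by flow cytometry as mean ± SD from two independent experiments.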", "units": {"Activity": "%"}, "values": [
      {"smiles": "CC1(C)CC[C@]2(C(=O)OCc3ccccc3)CC[C@]3(C)C(=CC[C@@H]4[C@@]5(C)CC(=O)[C@H](O)C(C)(C)[C@@H]5CC[C@]43C)[C@@H]2C1", "Activity": "> 70"},
      {"smiles": "CC1(C)CC[C@]2(C(N)=O)CC[C@]3(C)C(=CC[C@@H]4[C@@]5(C)C[C@@H](O)[C@H](O)C(C)(C)[C@@H]5CC[C@]43C)[C@@H]2C1", "Activity": 70},
      {"smiles": "CC1(C)CC[C@]2(C(=O)[O-])CC[C@]3(C)C(=CC[C@@H]4[C@@]5(C)C[C@@H](O)[C@H](O)C(C)(C)[C@@H]5CC[C@]43C)[C@@H]2C1.[Na+]", "note": "[SODIUM MASLINATE]", "Activity": 70}
    ]},
    {"test_system": "B16-F10", "assay": "Induction of apoptosis in mouse B16F10 cells assessed as total apoptosis at 20 uM after 48 hrs using annexin V-FITC/propidium iodide staining by flow cytometry", "format": "functional, cell-based", "procedure,_shortened": "as §2", "values": [
      {"smiles": "CC1(C)CC[C@]2(C(=O)OCc3ccccc3)CC[C@]3(C)C(=CC[C@@H]4[C@@]5(C)C=C(O)C(=O)C(C)(C)[C@@H]5CC[C@]43C)[C@@H]2C1", "Activity": "Active"},
      {"smiles": "CC1(C)CC[C@]2(C(=O)OCc3ccccc3)CC[C@]3(C)C(=CC[C@@H]4[C@@]5(C)CC(=O)[C@H](O)C(C)(C)[C@@H]5CC[C@]43C)[C@@H]2C1", "Activity": "Active"},
      {"smiles": "CC1(C)CC[C@]2(C(N)=O)CC[C@]3(C)C(=CC[C@@H]4[C@@]5(C)C[C@@H](O)[C@H](O)C(C)(C)[C@@H]5CC[C@]43C)[C@@H]2C1", "Activity": "Active"}
    ]},
    {"test_system": "B16-F10", "assay": "Induction of apoptosis in mouse B16F10 cells assessed as total apoptosis at 1 uM after 24 hrs using annexin V-FITC/propidium iodide staining by flow cytometry", "format": "functional", "procedure,_shortened": "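B16-F10 cells grown in DMEM with 4 mM L-glutamine, 1.5 g/L bicarbonate, 1 mM pyruvate, 4.5 g/L glucose, 10% FBS. Seeded at 300,000 cells/well in 6-well dishes, treated 24 h later with compound in DMSO. Vehicle and medium-only controls. Detached with EDTA-trypsin, PBS-washed, stained with annexin V-FITC and PI 15 min at room temperature in dark. Total apoptosis = early + late. Mean ± SD, two independent experiments.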", "units": {"Activity": "%"}, "values": [
      {"smiles": "CC1(C)CC[C@]2(C(=O)[O-])CC[C@]3(C)C(=CC[C@@H]4[C@@]5(C)C[C@@H](O)[C@H](O)C(C)(C)[C@@H]5CC[C@]43C)[C@@H]2C1.[Na+]", "note": "[SODIUM MASLINATE]", "Activity": 56.67}
    ]}
  ]
}
